Data: ChEMBL document CHEMBL3351612, “Merremins A-G, resin glycosides from Merremia hederacea with multidrug resistance reversal activity” (J Nat Prod, 2014)

Legend:
[1] = Multidrug resistance reversal activity in human KB/VCR cells assessed as reduction in vinblastine IC50 at 25 uM incubated for 72 hrs by sulforhodamine B assay relative to untreated control; format: functional
How it was run: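 KB/VCR cells seeded 24 h, then given vinblastine serial dilutions (0.125–1 μM) with or without 25 μM sample for 72 h at 37 °C, 5% CO2. Cells fixed in 10% TCA (4 °C, 1 h), stained 15 min with 0.4% SRB in 1% HOAc, dye dissolved in 10 mM Tris base, A510 read. Fold reversal = IC50 of drug alone / IC50 with sample.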

[2] = Toxicity against human KB/VCR cells assessed as inhibition of cell growth at 25 uM incubated for 72 hrs by sulforhodamine B assay; format: cell-based; conditions: read-out: GI

| SMILES | Ratio IC50 [1] | inhibition at 72 h, 25 µM [2] [%] |
| --- | --- | --- |
| CCCCC[C@H]1CCCCCCCCCC(=O)O[C@H]2[C@H](O[C@H]3[C@H](O1)O[C@H](C)[C@H](O)[C@@H]3OC(C)=O)O[C@@H](C)[C@H](O[C@@H]1O[C@@H](C)[C@H](O[C@@H]3O[C@@H](C)[C@H](OC(=O)[C@@H](C)CC)[C@@H](O)[C@H]3O)[C@@H](O[C@@H]3O[C@H](CO)[C@@H](O)[C@H](O)[C@H]3O)[C@H]1OC(=O)[C@@H](C)CC)[C@H]2O | 2.3 | 0.91 |
| CCCCCCCC(=O)O[C@H]1[C@H](O[C@@H]2[C@@H](O)[C@H]3OC(=O)CCCCCCCCC[C@H](CCCCC)O[C@@H]4O[C@H](C)[C@H](OC(C)=O)[C@H](O)[C@H]4O[C@@H]3O[C@H]2C)O[C@@H](C)[C@H](O[C@@H]2O[C@@H](C)[C@H](OC(=O)[C@@H](C)CC)[C@@H](O)[C@H]2O)[C@H]1O[C@@H]1O[C@H](CO)[C@@H](O)[C@H](O)[C@H]1O | – | 93.8 |
| CCCCC[C@H]1CCCCCCCCCC(=O)O[C@H]2[C@H](O[C@H]3[C@H](O1)O[C@H](C)[C@H](OC(C)=O)[C@@H]3O)O[C@@H](C)[C@H](O[C@@H]1O[C@@H](C)[C@H](O[C@@H]3O[C@@H](C)[C@H](OC(=O)[C@@H](C)CC)[C@@H](O)[C@H]3O)[C@@H](O[C@@H]3O[C@H](CO)[C@@H](O)[C@H](O)[C@H]3O)[C@H]1OC(=O)[C@@H](C)CC)[C@H]2O | – | 97.8 |
| CCCCCCCCCC(=O)O[C@H]1[C@H](O[C@@H]2[C@@H](O)[C@H]3OC(=O)CCCCCCCCC[C@H](CCCCC)O[C@@H]4O[C@H](C)[C@H](OC(C)=O)[C@H](O)[C@H]4O[C@@H]3O[C@H]2C)O[C@@H](C)[C@H](O[C@@H]2O[C@@H](C)[C@H](OC(=O)[C@@H](C)CC)[C@@H](O)[C@H]2O)[C@H]1O[C@@H]1O[C@H](CO)[C@@H](O)[C@H](O)[C@H]1O | – | 96.6 |
| CCCCC[C@H]1CCCCCCCCCC(=O)O[C@H]2[C@@H](O)[C@H](O[C@H]3[C@H](O1)O[C@H](C)[C@H](O)[C@@H]3O)O[C@@H](C)[C@@H]2O[C@@H]1O[C@@H](C)[C@H](O[C@@H]2O[C@@H](C)[C@H](O)[C@@H](O)[C@H]2O)[C@@H](O[C@@H]2O[C@H](CO)[C@@H](O)[C@H](O)[C@H]2O)[C@H]1OC(=O)[C@@H](C)CC | 15.8 | -0.08 |
| CCCCC[C@@H](CCCCCCCCCC(=O)OC)O[C@@H]1O[C@H](C)[C@H](O)[C@H](O)[C@H]1O[C@@H]1O[C@@H](C)[C@H](O[C@@H]2O[C@@H](C)[C@H](O[C@@H]3O[C@@H](C)[C@H](OC(=O)[C@@H](C)CC)[C@@H](O)[C@H]3O)[C@@H](O[C@@H]3O[C@H](CO)[C@@H](O)[C@H](O)[C@H]3O)[C@H]2O)[C@@H](O)[C@H]1O | 2.5 | 0.23 |
| CCCCCCCCCC(=O)O[C@H]1[C@H](O[C@@H]2[C@@H](O)[C@H]3OC(=O)CCCCCCCCC[C@H](CCCCC)O[C@@H]4O[C@H](C)[C@H](O)[C@H](O)[C@H]4O[C@@H]3O[C@H]2C)O[C@@H](C)[C@H](O[C@@H]2O[C@@H](C)[C@H](OC(=O)[C@@H](C)CC)[C@@H](O)[C@H]2O)[C@H]1O[C@@H]1O[C@H](CO)[C@@H](O)[C@H](O)[C@H]1O | – | 96.7 |
| CCCCC[C@H]1CCCCCCCCCC(=O)O[C@H]2[C@@H](O)[C@H](O[C@H]3[C@H](O1)O[C@H](C)[C@H](O)[C@@H]3O)O[C@@H](C)[C@@H]2O[C@@H]1O[C@@H](C)[C@H](O[C@@H]2O[C@@H](C)[C@H](OC(=O)[C@@H](C)CC)[C@@H](OC(=O)/C=C/c3ccccc3)[C@H]2O)[C@@H](O[C@@H]2O[C@H](CO)[C@@H](O)[C@H](O)[C@H]2O)[C@H]1OC(=O)[C@@H](C)CC | – | 91.1 |
| CCCCC[C@H]1CCCCCCCCCC(=O)O[C@H]2[C@H](O[C@H]3[C@H](O1)O[C@H](C)[C@H](O)[C@@H]3O)O[C@@H](C)[C@H](O[C@@H]1O[C@@H](C)[C@H](O[C@@H]3O[C@@H](C)[C@H](OC(=O)[C@@H](C)CC)[C@@H](O)[C@H]3O)[C@@H](O[C@@H]3O[C@H](CO)[C@@H](O)[C@H](O)[C@H]3O)[C@H]1OC(=O)[C@@H](C)CC)[C@H]2O [MURUCOIDIN IV] | – | 97.5 |
| CCCCC[C@H]1CCCCCCCCCC(=O)O[C@H]2[C@@H](O)[C@H](O[C@H]3[C@H](O1)O[C@H](C)[C@H](O)[C@@H]3O)O[C@@H](C)[C@@H]2O[C@@H]1O[C@@H](C)[C@H](O[C@@H]2O[C@@H](C)[C@H](OC(=O)[C@@H](C)CC)[C@@H](O)[C@H]2O)[C@@H](O[C@@H]2O[C@H](CO)[C@@H](O)[C@H](O)[C@H]2O)[C@H]1OC(=O)[C@@H](C)CC [MURUCOIDIN V] | 142.5 | 7.72 |
